# NRP1-CendR mod = alters CendR peptide binding to human NRP-1; 0.85% of 360,000 active; FAM-RPARPAR peptide binding to NRP-1, fluorescence polarization; inhibition, % at 25 µM; AID 602438; O14786;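 active = inhibition or corrected inhibition above about 18%, plus a signal ratio from 0.5 to 1.5, limit read from the data, passing the limit was not always enough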
# DDE Tn7 FP inh = inhibitors of Tn7 peptide binding to human fibrin DD(E) | FP displacement of FITC-Tn7 peptide from fibrin DD(E); 0% = median of compound wells per plate | P02675 | 0.13% of 370,000 active | AID 720508 | inhibition, % at 8.3 µM;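 active = inhibition above the mean of compounds falling within the control limits plus 3 SD of them, cut at about 14% in these data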;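 note: 0% = plate median of compound wells and 100% = 10 µM Aha-Tn7 peptide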
#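 Assay system: human fibrin DD(E). Input: DD(E) 2 µM final. Medium: Tris buffer with calcium and detergent, pH 7.8. Compound dosing: single point at 8.3 µM. Timing: 10 min plus 3 h, room temperature. Technique: fluorescence polarization of the labelled Tn7 tracer. Read-out: percent inhibition. Replicates: singlicate testing.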
# PLCb3 inh = PLC-beta3 (human) inhibition, primary screen. 0.18% of 370,000 active. inhibition, % at 12.2 µM. Q01970. AID 720704. Purified PLC-beta3, fluorogenic substrate, fluorescence; in the data active = inhibition above about 11%;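 note: 0% = median of compound wells on plate and 100% = full blocker control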
# PLCg1 inh = inhibitors of human phospholipase C gamma1 | AID 720700 | inhibition, % at 12.2 µM | purified PLC-gamma1, fluorogenic substrate, fluorescence | 0.84% of 370,000 active | P19174; in the data active = inhibition above about 9.5%
# Target sequence (P19174 whole entry, looked up): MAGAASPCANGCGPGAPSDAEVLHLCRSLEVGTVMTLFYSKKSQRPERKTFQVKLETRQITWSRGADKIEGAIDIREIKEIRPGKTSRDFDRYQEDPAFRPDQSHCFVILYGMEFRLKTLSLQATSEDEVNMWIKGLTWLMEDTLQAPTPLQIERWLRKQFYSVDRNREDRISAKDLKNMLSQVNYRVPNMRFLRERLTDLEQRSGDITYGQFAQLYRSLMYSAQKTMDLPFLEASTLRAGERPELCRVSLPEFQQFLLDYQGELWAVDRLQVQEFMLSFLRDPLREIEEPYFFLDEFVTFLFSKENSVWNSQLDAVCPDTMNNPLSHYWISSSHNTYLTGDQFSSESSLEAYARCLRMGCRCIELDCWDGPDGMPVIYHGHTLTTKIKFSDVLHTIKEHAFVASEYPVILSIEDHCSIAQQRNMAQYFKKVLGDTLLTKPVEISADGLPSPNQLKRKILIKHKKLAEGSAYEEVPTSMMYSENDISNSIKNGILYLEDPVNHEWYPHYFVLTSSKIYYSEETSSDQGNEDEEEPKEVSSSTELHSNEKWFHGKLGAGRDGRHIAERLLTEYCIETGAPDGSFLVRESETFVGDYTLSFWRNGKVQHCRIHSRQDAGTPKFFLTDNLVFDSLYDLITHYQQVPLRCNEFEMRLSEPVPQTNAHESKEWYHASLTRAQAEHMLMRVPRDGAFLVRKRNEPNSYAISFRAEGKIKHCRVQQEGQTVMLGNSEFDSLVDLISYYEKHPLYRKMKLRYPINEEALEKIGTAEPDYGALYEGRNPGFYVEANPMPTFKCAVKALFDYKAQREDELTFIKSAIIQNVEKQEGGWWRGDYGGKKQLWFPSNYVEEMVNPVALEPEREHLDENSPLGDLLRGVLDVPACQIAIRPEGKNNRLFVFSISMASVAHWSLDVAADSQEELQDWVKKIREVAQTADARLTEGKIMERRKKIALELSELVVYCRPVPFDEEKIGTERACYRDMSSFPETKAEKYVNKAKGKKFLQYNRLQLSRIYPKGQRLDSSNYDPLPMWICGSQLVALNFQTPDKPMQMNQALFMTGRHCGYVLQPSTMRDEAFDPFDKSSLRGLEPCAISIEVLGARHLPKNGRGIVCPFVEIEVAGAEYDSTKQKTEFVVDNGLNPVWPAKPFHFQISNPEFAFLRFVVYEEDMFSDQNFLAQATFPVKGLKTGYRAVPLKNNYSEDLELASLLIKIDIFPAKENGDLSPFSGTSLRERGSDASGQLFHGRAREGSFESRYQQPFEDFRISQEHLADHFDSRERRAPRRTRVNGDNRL
# proKLK7 act = proKLK7 (human) activation, primary screen | P49862 | purified proKLK7, EDANS-DABCYL substrate fluorescence; 100% is mature enzyme control, 0% vehicle | activation, % at 7 µM | 0.9% of 370,000 active | AID 652039;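 active = activation above the mean of all tested compounds plus 3 SD, computed per campaign excluding outliers beyond control limits, cut at about 13% in these data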
# Tn6 DDE FP = disrupts Tn6 cyclic peptide binding to fibrin D-Dimer-E complex; P02675; Fibrin DD(E) TRITC-Tn6 fluorescence polarization displacement; inhibition, % at 8.3 µM; 0.21% of 370,000 active;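 active = inhibition above a per-campaign cutoff: mean of compounds within control limits plus 3 SD, cut at about 15% in these data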;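 note: 0% = median of all compound wells on the plate and 100% = blocking peptide control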
# proKLK7 act conf = confirmation of human kallikrein-7 zymogen activators. shares compounds with proKLK7 act. purified proKLK7, EDANS-DABCYL substrate fluorescence; scaled: vehicle 0, mature enzyme 100. activation, % at 7 µM. 68% of 3,200 active. AID 686949;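 active = activation, as change over the incubation, above the mean of all tested compounds plus 3 SD, cut at about 13% in these data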
# EDANS interfere = fluorescence interference counter-screen for KLK7 activators; shares compounds with proKLK7 act; EDANS-DABCYL substrate fluorescence interference, no enzyme, 4 h; solvent 0%, active enzyme control 100%; activation, % at 7 µM; 80% of 3,200 active; AID 686952;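 active = activation above the all-compound mean plus 3 SD, ignoring values outside control-based bounds, cut at about 4.8% in these data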;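 note: value is the 4 h activation minus the activation read at time zero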
# An asterisk follows results filed as active; i = inactive; x = no result given. Most compounds without a hit are left out; they make up all but 3% or so of the library.
SMILES,NRP1-CendR mod,DDE Tn7 FP inh,PLCb3 inh,PLCg1 inh,proKLK7 act,Tn6 DDE FP,proKLK7 act conf,EDANS interfere
Cc1ccc(-n2c(SCC(=O)N/N=C/C=C\c3ccco3)nnc2-c2ccccc2)cc1,x,5.8,-1.1,-2.1,0.3,-9.5,x,x
O=c1cc(CN2CCN(Cc3ccccc3)CC2)c2ccc(O)cc2o1,5.3,1.0,i,i,71.0*,0.8,65.5*,72.4*
COC(=O)[C@]12C[C@H](CC(=O)NCC34CC5CC(CC(C5)C3)C4)C(=O)N(CCc3ccc(OC)c(OC)c3)C1=C[C@H](C(C)(C)C)O[C@@H]2C,x,8.6,4.6,-0.5,-0.2,-1.4,x,x
COc1cc(-c2ccc3oc(-c4cccc(C)c4)c(C#CC4(O)CCCCC4)c3c2)cc(OC)c1OC,-4.9,-4.1,i,i,83.1*,-2.6,-9.1,1.8
CCC(NC(=O)c1ccc2c(c1)c(C)c(C)n2Cc1ccc(-c2ccccc2C#N)cc1)c1ccccc1 (configuration not stated),x,-3.7,-13.4,1.6,-2.4,-6.7,x,x
COc1ccc(-c2cc(=O)oc3cc(O)ccc23)cc1,1.0,5.8,i,i,-25.7,6.8,x,x
Cc1cccc(-n2c(N)c(C(=O)NCCN3CCOCC3)c3nc4ccccc4nc32)c1,x,-0.2,i,i,-65.4,-1.2,x,x
CC1CCc2[nH]c3ccc(C(=O)NCCCOC(C)C)cc3c2C1 (configuration not stated),34.8*,-14.4,-29.7,-16.8,13.6*,-0.1,11.6,11.5*
CC(=O)Nc1c(-c2ccccc2)nc2ncccn12,-3.3,1.1,i,i,22.1*,11.6,60.1*,57.1*
Cn1c(=O)c2cc(NC(=O)OCCF)ccc2n1Cc1cccc(C(F)(F)F)c1,-2.6,5.1,i,-488.5,13.3*,1.1,9.0,5.7*
COC(=O)c1cccc(OCC(C)CN2CCC(C(O)(c3ccccc3)c3ccccc3)CC2)c1 (configuration not stated),x,-3.1,4.4,6.3,0.4,0.1,x,x
COCCNc1oc(-c2ccc(Cl)cc2)nc1C#N,3.4,1.9,i,i,22.3*,-6.5,12.8*,12.1*
CNC(=O)c1cc2c(cn1)[nH]c1ccccc12,3.2,-1.2,-157.3,-101.5,32.5*,1.7,6.8,4.4*
O=C(CC(SCc1ccco1)c1ccc(O)cc1)c1cccs1 (configuration not stated),-3.9,-2.8,-27.1,-21.1,25.1*,-3.6,15.7*,14.1*
Cc1ccc(Nc2cc(C)nc3ncnn23)c(Cl)c1,-22.7,2.8,-0.9,2.0,0.1,6.9,x,x
COC(=O)c1ccc(NS(=O)(=O)c2cccc3cccnc23)cc1,-15.5,-4.9,2.4,-0.4,0.1,5.6,x,x
O=C(OCC(=O)N1CCOCC1)c1ccc2ccccc2c1O,3.2,1.7,-55.1,-39.9,5.5,-3.5,x,x
COc1ccc([C@H]2OC(=O)C[C@@H]2C(=O)N2CCN(c3ccccc3Cl)CC2)cc1OC,x,-0.6,-2.3,-4.0,-0.6,8.5,x,x
CC(=O)Oc1cc(OC(C)=O)c2c(C)cc(=O)oc2c1,1.8,-4.2,i,i,49.9*,1.7,550.3*,533.8*
Cc1c(Cl)cccc1N1C(=O)CC(N(O)c2ccccc2)C1=O (configuration not stated),-1.2,-3.4,-4.9,-3.4,759.4*,6.7,676.4*,671.0*
CCCCC(=O)N1CCN(C(=O)c2ccc3c(c2)nc(C)n3C2CCCC2)CC1,x,-1.8,4.7,6.0,-0.5,4.5,x,x
COc1ccccc1-c1coc2c(CN3CCOCC3)c(O)ccc2c1=O,3.2,1.7,i,i,158.8*,3.3,66.3*,57.8*
O=C(CSc1nnc(Cc2ccccc2)o1)N1CCCC1,-0.2,-2.7,-4.5,2.7,0.1,8.9,x,x
CCC(=O)c1cc2c(C)cc(=O)oc2c(C)c1OC(C)=O,7.7,-6.4,-152.5,-130.0,452.5*,-0.5,803.8*,771.8*
CC[C@@H](C)[C@H](NC(=O)CNC(=O)Cc1c(C)c2c(cc(C)c3c(C)coc32)oc1=O)C(=O)O,-0.7,-2.7,i,i,24.4*,3.0,-39.2,-43.8
SMILES,NRP1-CendR mod,DDE Tn7 FP inh,PLCb3 inh,PLCg1 inh,proKLK7 act,Tn6 DDE FP,proKLK7 act conf,EDANS interfere
CCCCN(C)Cc1c(O)ccc2c(=O)c(-c3ccccc3OC)coc12,4.8,-2.7,i,i,55.9*,2.0,65.9*,74.2*
COc1cc(OC)c2c(C)c(Cl)c(=O)oc2c1,-0.7,1.1,i,i,14.9*,-1.2,78.2*,71.7*
C[C@@H]1[C@@H](O)C[C@@]2(C[C@H](O)c3cc(Cl)ccc3O2)O[C@H]1c1ccccc1Cl,x,-4.4,-3.3,0.2,0.3,-2.5,x,x
OCCCc1nc2n(n1)C(c1ccccc1)C=C(c1ccc(F)cc1)N2 (configuration not stated),8.3,-8.0,i,i,23.0*,-3.7,38.2*,74.4*
CCOC(=O)CNC(=O)N(C)[C@H]1C[C@H]2c3[nH]c4ccccc4c3CCN2C(=O)[C@H]1[C@H](C)O,7.4,5.5,i,i,73.0*,1.9,11.3,9.8*
Cc1cc(=O)oc2ccc(OCc3ccccc3)cc12,-0.3,-9.2,-39.1,-24.3,1.7,2.9,x,x
COC(=O)[C@@]12CCCCC3=C1N(CCC3)C(=O)[C@H]2CC(=O)N1CCN(C(=O)c2ccco2)CC1,x,1.6,1.1,-1.5,0.0,-0.7,x,x
Cc1ccc2nc3c(cc(C(=O)NCCCn4ccnc4)n3C)c(=O)n2c1,9.4,3.4,i,i,66.7*,-8.2,62.2*,79.4*
COc1ccccc1Oc1c(C)oc2c(CN3CCOCC3)c(O)ccc2c1=O,9.2,-5.1,i,i,189.2*,5.7,42.2*,48.6*
COc1cc(-c2nnc(SCC(=O)c3ccccc3)o2)cc(OC)c1OC,1.2,4.4,-2.6,0.2,-0.2,4.1,x,x
CNC(=O)COc1ccc2oc3c(c2c1)CCCC3,4.6,4.9,-7.3,0.5,-0.7,3.3,x,x
N#CCSc1ccc2nc(-c3ccccc3)cn2n1,5.9,-1.5,i,-358.2,16.1*,2.0,31.8*,32.2*
CCOC(=O)c1oc2c(CN3CCN(C)CC3)c(O)ccc2c(=O)c1-c1ccccc1OC,-3.4,-10.1,-9.8,-11.8,4.9,-0.4,x,x
Cc1cc(N2CCC(N(C)C3CCCC3)CC2)nc2cc(O)ccc12,-7.9,3.8,i,i,15.9*,0.0,24.8*,30.9*

# High-throughput results as filed in PubChem.
